Test results published in ChEMBL document CHEMBL2417477, “Synthesis and antibacterial activity of doxycycline neoglycosides” (J Nat Prod, 2013).
Values after ≈ are worked out from the molar mass of the structure shown.

Key:
Staphylococcus aureus = test: Antibacterial activity against tetracycline-resistant Staphylococcus aureus R2507 assessed as growth inhibition; format: functional
Escherichia coli [1] = test: Antibacterial activity against tetracycline-resistant Escherichia coli 1-849 assessed as growth inhibition; format: functional
Escherichia coli [2] = test: Antibacterial activity against tetracycline-sensitive Escherichia coli ATCC 25922 assessed as growth inhibition; format: functional
[3] = Cytotoxicity against human IMR90 cells assessed as cell viability at 10 uM after 2 days by Alamar Blue assay relative to control; format: cell-based; details: IMR-90 cells, read-out: Activity
How it was run: (§1)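 Resazurin (AlamarBlue) read-out of residual metabolic activity. A549 grown in DMEM/F-12 Kaighn's and IMR 90 in MEM/EBSS, both with 10% heat-inactivated FBS, penicillin/streptomycin and 2 mM L-glutamine. Seeded at 2 × 10^3 cells/well, held 24 h at 37 °C in 5% CO2, then exposed to 10 μM final for 2 days. Controls: 1.5 mM H2O2 and 10 μg/ml actinomycin D.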

[4] = Cytotoxicity against human A549 cells assessed as cell viability at 10 uM after 2 days by Alamar Blue assay relative to control; format: cell-based; details: read-out: Activity; how it was run: as §1
[5] = Stability of the compound in DMSO at -20 degC at 3 mM after 12 months by HPLC analysis; format: physicochemical; details: 8766 h, 3000 µM

| Structure (SMILES) | MIC (Staphylococcus aureus) [µg/mL] | MIC (Escherichia coli [1]) [µg/mL] | MIC (Escherichia coli [2]) [µg/mL] | viability at 48 h, 10 µM [3] [%] | viability at 48 h, 10 µM [4] [%] | Stability [5] |
| --- | --- | --- | --- | --- | --- | --- |
| C[C@H]1c2ccc(N)c(O)c2C(=O)C2=C(O)[C@]3(O)C(=O)C(C(N)=O)=C(O)[C@@H](N(C)C)[C@@H]3[C@@H](O)[C@@H]21 | 4 (≈ 8.71 µM) | 2 (≈ 4.35 µM) | 1 (≈ 2.18 µM) |  |  |  |
| CON(CC(=O)Nc1ccc2c(c1O)C(=O)C1=C(O)[C@]3(O)C(=O)C(C(N)=O)=C(O)[C@@H](N(C)C)[C@@H]3[C@@H](O)[C@@H]1[C@H]2C)[C@@H]1O[C@H](CO)[C@@H](O)[C@H](O)[C@H]1N | 32 (≈ 45.2 µM) | 32 (≈ 45.2 µM) | 8 (≈ 11.3 µM) | 102 | 95.6 |  |
| CONCC(=O)Nc1ccc2c(c1O)C(=O)C1=C(O)[C@]3(O)C(=O)C(C(N)=O)=C(O)[C@@H](N(C)C)[C@@H]3[C@@H](O)[C@@H]1[C@H]2C | 4 (≈ 7.32 µM) | 8 (≈ 14.6 µM) | 4 (≈ 7.32 µM) | 99.2 | 95.9 |  |
| CON(CC(=O)Nc1ccc2c(c1O)C(=O)C1=C(O)[C@]3(O)C(=O)C(C(N)=O)=C(O)[C@@H](N(C)C)[C@@H]3[C@@H](O)[C@@H]1[C@H]2C)[C@H]1O[C@H](CO)[C@@H](O)[C@H](O)[C@H]1N | 4 (≈ 5.65 µM) | 4 (≈ 5.65 µM) | 4 (≈ 5.65 µM) | 94.6 | 99.1 | Stable |
| CON(CC(=O)Nc1ccc2c(c1O)C(=O)C1=C(O)[C@]3(O)C(=O)C(C(N)=O)=C(O)[C@@H](N(C)C)[C@@H]3[C@@H](O)[C@@H]1[C@H]2C)[C@H]1CC[C@H](N(C)C)[C@@H](C)O1 | 16 (≈ 23.3 µM) | 32 (≈ 46.5 µM) | 4 (≈ 5.82 µM) | 101 | 96.9 |  |
| CON(CC(=O)Nc1ccc2c(c1O)C(=O)C1=C(O)[C@]3(O)C(=O)C(C(N)=O)=C(O)[C@@H](N(C)C)[C@@H]3[C@@H](O)[C@@H]1[C@H]2C)[C@@H]1O[C@H](CO)[C@@H](O)[C@H](O)[C@H]1NC(=O)C(F)(F)F | 16 (≈ 19.9 µM) | 32 (≈ 39.8 µM) | 4 (≈ 4.98 µM) | 109 | 98.7 |  |
| CON(CC(=O)Nc1ccc2c(c1O)C(=O)C1=C(O)[C@]3(O)C(=O)C(C(N)=O)=C(O)[C@@H](N(C)C)[C@@H]3[C@@H](O)[C@@H]1[C@H]2C)C1O[C@H](CO)[C@@H](O)[C@H](OC(C)C(=O)O)[C@H]1NC(C)=O (mixture of isomers) | 16 | 32 | 8 | 104 | 97.7 |  |
| CON(CC(=O)Nc1ccc2c(c1O)C(=O)C1=C(O)[C@]3(O)C(=O)C(C(N)=O)=C(O)[C@@H](N(C)C)[C@@H]3[C@@H](O)[C@@H]1[C@H]2C)C1O[C@H](CO)[C@@H](O)[C@H](O)[C@@H]1N (mixture of isomers) | 32 | 32 | 4 | 98.9 | 97.1 |  |
| CON(CC(=O)Nc1ccc2c(c1O)C(=O)C1=C(O)[C@]3(O)C(=O)C(C(N)=O)=C(O)[C@@H](N(C)C)[C@@H]3[C@@H](O)[C@@H]1[C@H]2C)C1OC[C@@H](O)[C@@H](O)[C@@H]1O (mixture of isomers) | 32 | 64 | 8 | 102 | 97.2 |  |
| CON(CC(=O)Nc1ccc2c(c1O)C(=O)C1=C(O)[C@]3(O)C(=O)C(C(N)=O)=C(O)[C@@H](N(C)C)[C@@H]3[C@@H](O)[C@@H]1[C@H]2C)C1OC[C@H](O)[C@@H]1O (mixture of isomers) | 32 | 64 | 4 | 99.3 | 98.2 |  |
| C=CCOC(=O)N[C@H]1C(N(CC(=O)Nc2ccc3c(c2O)C(=O)C2=C(O)[C@]4(O)C(=O)C(C(N)=O)=C(O)[C@@H](N(C)C)[C@@H]4[C@@H](O)[C@@H]2[C@H]3C)OC)O[C@H](CO)[C@@H](O)[C@@H]1O (mixture of isomers) | 8 | 16 | 8 | 97.6 | 98.8 |  |
| C[C@H]1c2cccc(O)c2C(=O)C2=C(O)[C@]3(O)C(=O)C(C(N)=O)=C(O)[C@@H](N(C)C)[C@@H]3[C@@H](O)[C@@H]21.O [DOXYCYCLINE] | 2 | 8 | 1 |  |  |  |
